In article PMC12530853 (RSC Advances, 2025):
In brackets after ≈: the same amount, converted by molar mass.

Assays:
C. albicans ATCC 14053 = test: Minimum inhibitory concentration; assay type: cell-based; details: Candida albicans, ATCC14053, read-out: Minimum inhibitory concentration (MIC) C. albicans ATCC 14053
Summary of the method: (§1)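 Exponential-phase yeast were washed three times in PBS and suspended at 1 × 10^3 CFU/mL in RPMI 1640. Test compound and fluconazole comparator were twofold serially diluted in microplates, each concentration in triplicate wells. Growth was read as OD600, from which the MIC was determined.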

C. albicans ATCC 10231 = test: Minimum inhibitory concentration; assay type: cell-based; details: Candida albicans, ATCC10231, read-out: Minimum inhibitory concentration (MIC) C. albicans ATCC 10231
Summary of the method: as §1

C. albicans ATCC 90028 = test: Activity against additional fungal strains; assay type: cell-based; details: Table 2; no quantity or unit printed
Summary of the method: (§2)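 Fungi in exponential phase were washed three times in PBS and resuspended at 1 × 10^3 CFU mL−1 in RPMI 1640. Test compound and fluconazole were serially diluted twofold in 96-well plates, in triplicate wells per concentration. MIC was derived from OD600 readings.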

FO MYA 3461 = test: Activity against additional fungal strains; assay type: cell-based; details: Table 2; no quantity or unit printed
Summary of the method: as §2

F. solani 46492 = test: Activity against additional fungal strains; assay type: cell-based; details: Table 2; no quantity or unit printed
Summary of the method: as §2

[1] = test system: A. brasiliensis TCC 16404; test: Activity against additional fungal strains; assay type: cell-based; details: Table 2; no quantity or unit printed
Summary of the method: as §2

C. albicans ATCC 24433 = test: Activity against additional fungal strains; assay type: cell-based; details: Table 2; no quantity or unit printed
Summary of the method: as §2

F. solani 52628 = test: Activity against additional fungal strains; assay type: cell-based; details: Table 2; no quantity or unit printed
Summary of the method: as §2

Candida albicans = details: lack of antifungal activity; cited from earlier work

In the case of Clc1ccc(C=Nc2ncn[nH]2)cc1 [3g, 1-(4-Chlorophenyl)-N-(1H-1,2,4-triazol-5-yl)methanimine], the MIC (C. albicans ATCC 14053) is reported as > 256 µg/mL and the MIC (C. albicans ATCC 10231) is reported as > 256 µg/mL.

In the case of C(=Nc1ncn[nH]1)c1ccncc1 [3h, 1-(Pyridin-4-yl)-N-(1H-1,2,4-triazol-5-yl)methanimine], the MIC (C. albicans ATCC 14053) is reported as > 256 µg/mL and the MIC (C. albicans ATCC 10231) is reported as > 256 µg/mL.

With O=[N+]([O-])c1ccc(C=Nc2ncn[nH]2)cc1 [3i, 1-(4-Nitrophenyl)-N-(1H-1,2,4-triazol-5-yl)methanimine] the MIC (C. albicans ATCC 14053) was 128 µg/mL (≈ 589 µM) and the MIC (C. albicans ATCC 10231) was 128 µg/mL (≈ 589 µM).

For COc1ccc(C=Nc2ncn[nH]2)cc1 [3j, 1-(4-Methoxyphenyl)-N-(1H-1,2,4-triazol-5-yl)methanimine], the MIC (C. albicans ATCC 14053) was > 256 µg/mL and the MIC (C. albicans ATCC 10231) was > 256 µg/mL.

With Oc1ccc(C=Nc2ncn[nH]2)cc1 [3k, 4-{[(1H-1,2,4-Triazol-5-yl)imino]methyl}phenol] the MIC (C. albicans ATCC 14053) was > 256 µg/mL and the MIC (C. albicans ATCC 10231) was > 256 µg/mL.

With O=C(O)c1ccc(C=Nc2ncn[nH]2)cc1 [3l, 4-{[(1H-1,2,4-Triazol-5-yl)imino]methyl}benzoic acid] the MIC (C. albicans ATCC 14053) was > 256 µg/mL and the MIC (C. albicans ATCC 10231) was > 256 µg/mL.

In the case of C[C@@H]1C/C=C/C=C/C=C/C=C/[C@H](O[C@@H]2O[C@H](C)[C@@H](O)[C@H](N)[C@@H]2O)C[C@@H]2O[C@](O)(C[C@@H](O)C[C@H]3O[C@@H]3/C=C/C(=O)O1)C[C@H](O)[C@H]2C(=O)O [Natamycin, reference compound], the “Interaction against varied fungal strains: C. albicans ATCC 90028” value (C. albicans ATCC 90028) is reported as 8, the “Interaction against varied fungal strains: FO MYA 3461” value (FO MYA 3461) is reported as 8 and the “Interaction against varied fungal strains: F. solani 46492” value (F. solani 46492) is reported as 8. The MIC (C. albicans ATCC 14053) was 8 µg/mL (≈ 12 µM), the “Interaction against varied fungal strains: A. brasiliensis TCC 16404” value [1] was 8 and the MIC (C. albicans ATCC 10231) was 8 µg/mL (≈ 12 µM). For the same compound, the “Interaction against varied fungal strains: C. albicans ATCC 24433” value (C. albicans ATCC 24433) was 8 and the “Interaction against varied fungal strains: F. solani 52628” value (F. solani 52628) was 8.

In the case of O=C(NC[C@@H](c1ccccc1)n1ccnc1)c1ccc(-c2ccc(Cl)cc2)cc1 [VID400], the “MIC against Candida albicans” value (Candida albicans) is listed as > 128 µg/mL.
